Key:
[1] = biological target: T1, Prostaglandin E synthase (Homo sapiens) (UniProt O14684); assay: Inhibition of human mPGES1 expressed in 293 cell microsomes at 10 uM preincubated for 15 mins followed by PGH2 substrate addition measured after 3 secs by enzyme immunoassay relative to control
T1 sequence (whole entry): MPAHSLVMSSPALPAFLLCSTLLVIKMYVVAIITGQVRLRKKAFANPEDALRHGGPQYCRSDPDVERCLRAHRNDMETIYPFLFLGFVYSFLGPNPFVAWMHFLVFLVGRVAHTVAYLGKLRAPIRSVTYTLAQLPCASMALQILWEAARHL
Outline: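 Single-point screen at 10 μM against human mPGES-1, reported as % inhibition. Only compounds reaching the ≥70% cutoff went on to IC50 determination. Data are means ± SD from triplicate determinations.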

[2] = biological target: T2, Prostaglandin E synthase (Homo sapiens, UniProt O14684); assay: Inhibition of human mPGES1 expressed in 293 cell microsomes preincubated for 15 mins followed by PGH2 substrate addition measured after 3 secs by enzyme immunoassay
T2 sequence (O14684 whole entry): T1 sequence (whole entry)
Outline: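 Compounds were first screened against human mPGES-1 at 10 μM, and IC50 values were determined only for those giving ≥70% inhibition. Protein preparation and assay followed earlier reports. Values are means ± SD of single determinations run in triplicate.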

[3] = tested on: COX1/COX2; assay: Inhibition of ovine COX1/human COX2 assessed as reduction in PGF2alpha production at 100 uM preincubated for 10 mins followed by arachidonic acid substrate addition measured after 2 mins by colorimetric assay relative to control; conditions: sheep (COX1) / human (COX2), ovine COX1/human COX2 enzyme, probe arachidonic acid

SMILES	inhibition [1]	IC50 [2]	inhibition at 2 min, 100 µM [3]
CCCCCCOc1ccc(-c2nn(-c3ccc(Cl)cc3)cc2/C=C(\C#N)C(N)=O)cc1	14%		
CCCCCCOc1ccc(-c2nn(-c3ccc(Cl)cc3)cc2/C=C2/SC(=O)NC2=O)cc1	> 70%	1390 nM	
CCCCCCCCCCOc1ccc(-c2nn(-c3ccc(Cl)cc3)cc2C=C2C(=O)NC(=S)NC2=O)cc1	> 70%		11%
CCOc1ccc(-c2nn(-c3ccc(Cl)cc3)cc2C=C2C(=O)NC(=O)NC2=O)cc1	> 70%		
CCCCCCOc1ccc(-c2nn(-c3ccc(Cl)cc3)cc2/C=C2/SC(=O)N(CC(=O)O)C2=O)cc1	> 70%	36 nM	1.2%
CCCCCCCCOc1ccc(-c2nn(-c3ccc(Cl)cc3)cc2C=C2C(=O)NC(=O)NC2=O)cc1	> 70%		
O=C1NC(=O)C(=Cc2cn(-c3ccc(Cl)cc3)nc2-c2ccc(OCc3ccccc3)cc2)C(=O)N1	> 70%	598 nM	
CCOc1ccc(-c2nn(-c3ccc(Cl)cc3)cc2/C=C2/SC(=O)N(CC(=O)O)C2=O)cc1	> 70%	41 nM	6.8%
CCOc1ccc(-c2nn(-c3ccc(Cl)cc3)cc2C=C2C(=O)NC(=S)NC2=O)cc1	> 70%		1%
CCCCOc1ccc(-c2nn(-c3ccccc3)cc2C=C2C(=O)NC(=O)NC2=O)cc1	> 70%		
CCOc1ccc(-c2nn(-c3ccc(Cl)cc3)cc2C=C(C#N)C#N)cc1	51%		
CCOc1ccc(-c2nn(-c3ccc(Cl)cc3)cc2/C=C(\C#N)C(N)=O)cc1	32%		
CCCCOc1ccc(-c2nn(-c3ccc(Cl)cc3)cc2C=C2C(=O)NC(=S)NC2=O)cc1	> 70%		4.4%
O=C1NC(=S)NC(=O)C1=Cc1cn(-c2ccc(Cl)cc2)nc1-c1ccccc1	> 70%	561 nM	
CCCCCCOc1ccc(-c2nn(-c3ccc(Cl)cc3)cc2/C=C2/SC(=S)NC2=O)cc1	> 70%	1730 nM	
CCCCCCCCCCOc1ccc(-c2nn(-c3ccc(Cl)cc3)cc2C=C2C(=O)NC(=O)NC2=O)cc1	> 70%		
CCCCCCOc1ccc(-c2nn(-c3ccc(Cl)cc3)cc2/C=C(\C#N)C(=O)O)cc1	> 70%	83 nM	19%
CCOc1ccc(-c2nn(-c3ccc(Cl)cc3)cc2/C=C2/SC(=O)NC2=O)cc1	> 70%	1590 nM	
O=C1NC(=O)C(=Cc2cn(-c3ccc(Cl)cc3)nc2-c2ccccc2)C(=O)N1	> 70%	337 nM	
CCCCCCOc1ccc(-c2nn(-c3ccc(Cl)cc3)cc2C=C2C(=O)NC(=O)NC2=O)cc1	> 70%		
O=C1NC(=S)NC(=O)C1=Cc1cn(-c2ccc(Cl)cc2)nc1-c1ccc(OCc2ccccc2)cc1	> 70%	797 nM	
CCCCCCOc1ccc(-c2nn(-c3ccc(Cl)cc3)cc2C=C2C(=O)NC(=S)NC2=O)cc1	> 70%		0.7%
CCOc1ccc(-c2nn(-c3ccc(Cl)cc3)cc2/C=C(\C#N)C(=O)O)cc1	> 70%	283 nM	
CCCCCCOc1ccc(-c2nn(-c3ccc(Cl)cc3)cc2C=C(C#N)C#N)cc1	64%		
CCCCOc1ccc(-c2nn(-c3ccccc3)cc2C=C2C(=O)NC(=S)NC2=O)cc1	> 70%		16%
CCOc1ccc(-c2nn(-c3ccc(Cl)cc3)cc2/C=C2/SC(=S)NC2=O)cc1	> 70%	1040 nM	
CCCCOc1ccc(-c2nn(-c3ccc(Cl)cc3)cc2C=C2C(=O)NC(=O)NC2=O)cc1	> 70%		
CCCCCCCCOc1ccc(-c2nn(-c3ccc(Cl)cc3)cc2C=C2C(=O)NC(=S)NC2=O)cc1	> 70%		0%
